From ChEMBL document CHEMBL2203175, “Discovery and optimization of sulfonyl acrylonitriles as selective, covalent inhibitors of protein phosphatase methylesterase-1” (J Med Chem, 2011)
Active and inactive are the calls of the source. No cut-off for these calls is given here.

Legend:
[1] = target: T1, Protein phosphatase methylesterase 1 (Homo sapiens) (UniProt Q9Y570); test: Inhibition of PME1 overexpressed in HEK293T cells assessed as increase in methylated PP2A level at 20 uM after 1 hr by Western blot analysis; assay type: cell-based; settings: HEK-293T
T1 sequence (whole entry): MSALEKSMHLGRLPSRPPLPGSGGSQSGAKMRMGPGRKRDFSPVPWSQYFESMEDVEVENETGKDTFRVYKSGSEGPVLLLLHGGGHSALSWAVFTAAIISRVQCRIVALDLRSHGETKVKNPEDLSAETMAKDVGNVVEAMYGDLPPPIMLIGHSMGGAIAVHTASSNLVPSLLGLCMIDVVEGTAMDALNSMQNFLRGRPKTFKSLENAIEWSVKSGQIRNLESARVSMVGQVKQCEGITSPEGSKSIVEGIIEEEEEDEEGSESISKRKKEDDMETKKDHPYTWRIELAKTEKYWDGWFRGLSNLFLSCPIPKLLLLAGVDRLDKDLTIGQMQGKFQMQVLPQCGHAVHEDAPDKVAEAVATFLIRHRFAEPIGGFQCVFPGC
Outline: (§1)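 HEK 293T cells, either stably overexpressing PME-1 or untransfected, treated in medium for 1 h at 37 °C. Total cell extract (2 mg/mL) run on reducing SDS-PAGE (10%) and blotted with demethylated-specific (4b7), methylated-specific (2A10) and total PP2A antibodies, imaged by infrared fluorescence. Mean ± SEM, n = 3, compared against DMSO-treated cells.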

[2] = target: T1, Protein phosphatase methylesterase 1 (Homo sapiens); test: Inhibition of PME1 overexpressed in HEK293T cells assessed as reduction in demethylated PP2A level at 20 uM after 1 hr by Western blot analysis relative to control; assay type: cell-based; settings: HEK-293T; outline: as §1
[3] = target: Testis-expressed protein 30 (Homo sapiens) (UniProt Q5JUR7); test: Inhibition of C13orf27 binding to FP-biotin in [12C][14N]-lysine, arginine and [13C6][15N2]-lysine, arginine labeled HEK293T cells at 20 uM after 1 hr by isotopic activity-based protein profiling-MudPIT assay; assay type: cell-based; settings: HEK-293T
Testis-expressed protein 30 (Homo sapiens), sequence (Q5JUR7 whole entry): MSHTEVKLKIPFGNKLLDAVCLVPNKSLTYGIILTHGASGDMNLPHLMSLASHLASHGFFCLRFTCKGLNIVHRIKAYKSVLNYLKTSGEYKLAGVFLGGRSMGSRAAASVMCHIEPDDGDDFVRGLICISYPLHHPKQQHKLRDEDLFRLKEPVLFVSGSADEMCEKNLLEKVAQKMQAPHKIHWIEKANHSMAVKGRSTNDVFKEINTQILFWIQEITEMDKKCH
Outline: (§2)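 SILAC HEK 293T: light cells (12C14N-Lys/Arg) treated with compound, heavy cells (13C6 15N2-Lys/Arg) with DMSO, 1 h at 37 °C. Proteomes were mixed 1:1 (0.5 mg each) and labeled with FP-biotin (5 μM, 1 h, 25 °C), then streptavidin-enriched, digested on bead with trypsin, and run by MudPIT. Light/heavy ratios were normalized to a DMSO/DMSO control. Only SHs with ≥2 quantifiable peptides were kept; mean ± SEM across peptides.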

[4] = target: Calcium-independent phospholipase A2-gamma (Homo sapiens) (UniProt Q9NP80); test: Inhibition of PNPLA8 binding to FP-biotin in [12C][14N]-lysine, arginine and [13C6][15N2]-lysine, arginine labeled HEK293T cells at 20 uM after 1 hr by isotopic activity-based protein profiling-MudPIT assay; assay type: cell-based; settings: HEK-293T; outline: as §2
[5] = target: Phosphatidylserine lipase ABHD16A (Homo sapiens) (UniProt O95870); test: Inhibition of BAT5 binding to FP-biotin in [12C][14N]-lysine, arginine and [13C6][15N2]-lysine, arginine labeled HEK293T cells at 20 uM after 1 hr by isotopic activity-based protein profiling-MudPIT assay; assay type: cell-based; settings: HEK-293T; outline: as §2
[6] = target: Platelet-activating factor acetylhydrolase IB subunit alpha1 (Homo sapiens) (UniProt Q15102); test: Inhibition of PAFAH1B3 binding to FP-biotin in [12C][14N]-lysine, arginine and [13C6][15N2]-lysine, arginine labeled HEK293T cells at 20 uM after 1 hr by isotopic activity-based protein profiling-MudPIT assay; assay type: cell-based; settings: HEK-293T; outline: as §2
Platelet-activating factor acetylhydrolase IB subunit alpha1 (Homo sapiens), sequence (Q15102 whole entry): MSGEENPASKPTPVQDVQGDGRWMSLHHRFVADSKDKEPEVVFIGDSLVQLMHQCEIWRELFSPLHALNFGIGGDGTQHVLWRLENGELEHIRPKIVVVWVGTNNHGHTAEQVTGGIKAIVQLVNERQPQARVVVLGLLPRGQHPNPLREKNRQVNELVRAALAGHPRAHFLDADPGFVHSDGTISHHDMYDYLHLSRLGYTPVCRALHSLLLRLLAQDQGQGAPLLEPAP

[7] = target: Neutral cholesterol ester hydrolase 1 (Homo sapiens) (UniProt Q6PIU2); test: Inhibition of AADACL1 binding to FP-biotin in [12C][14N]-lysine, arginine and [13C6][15N2]-lysine, arginine labeled HEK293T cells at 20 uM after 1 hr by isotopic activity-based protein profiling-MudPIT assay; assay type: cell-based; settings: HEK-293T; outline: as §2
Neutral cholesterol ester hydrolase 1 (Homo sapiens), sequence (Q6PIU2 whole entry, the tested form may be a part): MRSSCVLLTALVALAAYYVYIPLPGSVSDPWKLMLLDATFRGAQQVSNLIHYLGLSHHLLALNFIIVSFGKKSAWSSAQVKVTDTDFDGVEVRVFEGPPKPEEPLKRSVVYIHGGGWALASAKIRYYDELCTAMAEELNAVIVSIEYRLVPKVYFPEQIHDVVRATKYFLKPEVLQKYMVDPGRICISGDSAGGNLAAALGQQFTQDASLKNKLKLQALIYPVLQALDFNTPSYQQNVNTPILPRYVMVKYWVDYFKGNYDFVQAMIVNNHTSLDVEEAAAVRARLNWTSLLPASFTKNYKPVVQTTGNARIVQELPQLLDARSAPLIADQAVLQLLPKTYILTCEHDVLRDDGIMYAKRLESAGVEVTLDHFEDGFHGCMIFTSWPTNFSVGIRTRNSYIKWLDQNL

[8] = target: Alpha/beta hydrolase domain-containing protein 17B (Homo sapiens) (UniProt Q5VST6); test: Inhibition of FAM108B1 binding to FP-biotin in [12C][14N]-lysine, arginine and [13C6][15N2]-lysine, arginine labeled HEK293T cells at 20 uM after 1 hr by isotopic activity-based protein profiling-MudPIT assay; assay type: cell-based; settings: HEK-293T; outline: as §2
Alpha/beta hydrolase domain-containing protein 17B (Homo sapiens), sequence (Q5VST6 whole entry, the tested form may be a part): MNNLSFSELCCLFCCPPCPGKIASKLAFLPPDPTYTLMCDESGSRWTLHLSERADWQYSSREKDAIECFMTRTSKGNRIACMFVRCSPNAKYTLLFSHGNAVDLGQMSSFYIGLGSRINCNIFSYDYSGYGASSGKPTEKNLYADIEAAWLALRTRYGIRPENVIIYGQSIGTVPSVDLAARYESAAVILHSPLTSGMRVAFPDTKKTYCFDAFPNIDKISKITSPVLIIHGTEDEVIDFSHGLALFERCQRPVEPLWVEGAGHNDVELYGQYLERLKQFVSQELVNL

[9] = target: Acylamino-acid-releasing enzyme (Homo sapiens) (UniProt P13798); test: Inhibition of APEH binding to FP-biotin in [12C][14N]-lysine, arginine and [13C6][15N2]-lysine, arginine labeled HEK293T cells at 20 uM after 1 hr by isotopic activity-based protein profiling-MudPIT assay; assay type: cell-based; settings: HEK-293T; outline: as §2
[10] = target: Lysosomal Pro-X carboxypeptidase (Homo sapiens) (UniProt P42785); test: Inhibition of PRCP binding to FP-biotin in[12C][14N]-lysine, arginine and [13C6][15N2]-lysine, arginine labeled HEK293T cells at 20 uM after 1 hr by isotopic activity-based protein profiling-MudPIT assay; assay type: cell-based; settings: HEK-293T; outline: as §2
[11] = target: Prolyl endopeptidase (Homo sapiens) (UniProt P48147); test: Inhibition of PREP binding to FP-biotin in [12C][14N]-lysine, arginine and [13C6][15N2]-lysine, arginine labeled HEK293T cells at 20 uM after 1 hr by isotopic activity-based protein profiling-MudPIT assay; assay type: cell-based; settings: HEK-293T; outline: as §2
Prolyl endopeptidase (Homo sapiens), sequence (P48147 whole entry): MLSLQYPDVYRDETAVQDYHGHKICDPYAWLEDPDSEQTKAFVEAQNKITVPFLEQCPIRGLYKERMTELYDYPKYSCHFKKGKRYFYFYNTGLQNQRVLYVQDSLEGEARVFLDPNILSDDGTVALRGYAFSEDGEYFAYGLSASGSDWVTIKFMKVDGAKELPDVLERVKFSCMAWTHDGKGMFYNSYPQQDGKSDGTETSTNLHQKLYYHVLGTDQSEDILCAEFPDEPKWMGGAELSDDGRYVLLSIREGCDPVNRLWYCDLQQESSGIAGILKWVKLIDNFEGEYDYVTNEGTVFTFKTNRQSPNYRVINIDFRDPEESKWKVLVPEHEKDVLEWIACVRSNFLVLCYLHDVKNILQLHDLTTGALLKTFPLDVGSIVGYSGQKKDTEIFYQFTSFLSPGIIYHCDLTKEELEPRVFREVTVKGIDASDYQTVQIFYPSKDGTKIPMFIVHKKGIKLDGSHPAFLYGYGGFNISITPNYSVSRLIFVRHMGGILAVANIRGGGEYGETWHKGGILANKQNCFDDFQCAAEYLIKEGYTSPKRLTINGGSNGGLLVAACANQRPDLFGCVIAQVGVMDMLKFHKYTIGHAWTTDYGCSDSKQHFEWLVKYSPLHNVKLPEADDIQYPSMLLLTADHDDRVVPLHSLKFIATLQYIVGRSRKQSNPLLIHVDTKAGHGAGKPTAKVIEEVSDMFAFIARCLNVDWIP

[12] = target: sn-1-specific diacylglycerol lipase ABHD11 (Homo sapiens) (UniProt Q8NFV4); test: Inhibition of ABHD11 binding to FP-biotin in [12C][14N]-lysine, arginine and [13C6][15N2]-lysine, arginine labeled HEK293T cells at 20 uM after 1 hr by isotopic activity-based protein profiling-MudPIT assay; assay type: cell-based; settings: HEK-293T; outline: as §2
[13] = target: Fatty acid synthase (Homo sapiens) (UniProt P49327); test: Inhibition of FASN binding to FP-biotin in [12C][14N]-lysine, arginine and [13C6][15N2]-lysine, arginine labeled HEK293T cells at 20 uM after 1 hr by isotopic activity-based protein profiling-MudPIT assay; assay type: cell-based; settings: HEK-293T; outline: as §2
Fatty acid synthase (Homo sapiens), sequence (P49327 whole entry, looked up): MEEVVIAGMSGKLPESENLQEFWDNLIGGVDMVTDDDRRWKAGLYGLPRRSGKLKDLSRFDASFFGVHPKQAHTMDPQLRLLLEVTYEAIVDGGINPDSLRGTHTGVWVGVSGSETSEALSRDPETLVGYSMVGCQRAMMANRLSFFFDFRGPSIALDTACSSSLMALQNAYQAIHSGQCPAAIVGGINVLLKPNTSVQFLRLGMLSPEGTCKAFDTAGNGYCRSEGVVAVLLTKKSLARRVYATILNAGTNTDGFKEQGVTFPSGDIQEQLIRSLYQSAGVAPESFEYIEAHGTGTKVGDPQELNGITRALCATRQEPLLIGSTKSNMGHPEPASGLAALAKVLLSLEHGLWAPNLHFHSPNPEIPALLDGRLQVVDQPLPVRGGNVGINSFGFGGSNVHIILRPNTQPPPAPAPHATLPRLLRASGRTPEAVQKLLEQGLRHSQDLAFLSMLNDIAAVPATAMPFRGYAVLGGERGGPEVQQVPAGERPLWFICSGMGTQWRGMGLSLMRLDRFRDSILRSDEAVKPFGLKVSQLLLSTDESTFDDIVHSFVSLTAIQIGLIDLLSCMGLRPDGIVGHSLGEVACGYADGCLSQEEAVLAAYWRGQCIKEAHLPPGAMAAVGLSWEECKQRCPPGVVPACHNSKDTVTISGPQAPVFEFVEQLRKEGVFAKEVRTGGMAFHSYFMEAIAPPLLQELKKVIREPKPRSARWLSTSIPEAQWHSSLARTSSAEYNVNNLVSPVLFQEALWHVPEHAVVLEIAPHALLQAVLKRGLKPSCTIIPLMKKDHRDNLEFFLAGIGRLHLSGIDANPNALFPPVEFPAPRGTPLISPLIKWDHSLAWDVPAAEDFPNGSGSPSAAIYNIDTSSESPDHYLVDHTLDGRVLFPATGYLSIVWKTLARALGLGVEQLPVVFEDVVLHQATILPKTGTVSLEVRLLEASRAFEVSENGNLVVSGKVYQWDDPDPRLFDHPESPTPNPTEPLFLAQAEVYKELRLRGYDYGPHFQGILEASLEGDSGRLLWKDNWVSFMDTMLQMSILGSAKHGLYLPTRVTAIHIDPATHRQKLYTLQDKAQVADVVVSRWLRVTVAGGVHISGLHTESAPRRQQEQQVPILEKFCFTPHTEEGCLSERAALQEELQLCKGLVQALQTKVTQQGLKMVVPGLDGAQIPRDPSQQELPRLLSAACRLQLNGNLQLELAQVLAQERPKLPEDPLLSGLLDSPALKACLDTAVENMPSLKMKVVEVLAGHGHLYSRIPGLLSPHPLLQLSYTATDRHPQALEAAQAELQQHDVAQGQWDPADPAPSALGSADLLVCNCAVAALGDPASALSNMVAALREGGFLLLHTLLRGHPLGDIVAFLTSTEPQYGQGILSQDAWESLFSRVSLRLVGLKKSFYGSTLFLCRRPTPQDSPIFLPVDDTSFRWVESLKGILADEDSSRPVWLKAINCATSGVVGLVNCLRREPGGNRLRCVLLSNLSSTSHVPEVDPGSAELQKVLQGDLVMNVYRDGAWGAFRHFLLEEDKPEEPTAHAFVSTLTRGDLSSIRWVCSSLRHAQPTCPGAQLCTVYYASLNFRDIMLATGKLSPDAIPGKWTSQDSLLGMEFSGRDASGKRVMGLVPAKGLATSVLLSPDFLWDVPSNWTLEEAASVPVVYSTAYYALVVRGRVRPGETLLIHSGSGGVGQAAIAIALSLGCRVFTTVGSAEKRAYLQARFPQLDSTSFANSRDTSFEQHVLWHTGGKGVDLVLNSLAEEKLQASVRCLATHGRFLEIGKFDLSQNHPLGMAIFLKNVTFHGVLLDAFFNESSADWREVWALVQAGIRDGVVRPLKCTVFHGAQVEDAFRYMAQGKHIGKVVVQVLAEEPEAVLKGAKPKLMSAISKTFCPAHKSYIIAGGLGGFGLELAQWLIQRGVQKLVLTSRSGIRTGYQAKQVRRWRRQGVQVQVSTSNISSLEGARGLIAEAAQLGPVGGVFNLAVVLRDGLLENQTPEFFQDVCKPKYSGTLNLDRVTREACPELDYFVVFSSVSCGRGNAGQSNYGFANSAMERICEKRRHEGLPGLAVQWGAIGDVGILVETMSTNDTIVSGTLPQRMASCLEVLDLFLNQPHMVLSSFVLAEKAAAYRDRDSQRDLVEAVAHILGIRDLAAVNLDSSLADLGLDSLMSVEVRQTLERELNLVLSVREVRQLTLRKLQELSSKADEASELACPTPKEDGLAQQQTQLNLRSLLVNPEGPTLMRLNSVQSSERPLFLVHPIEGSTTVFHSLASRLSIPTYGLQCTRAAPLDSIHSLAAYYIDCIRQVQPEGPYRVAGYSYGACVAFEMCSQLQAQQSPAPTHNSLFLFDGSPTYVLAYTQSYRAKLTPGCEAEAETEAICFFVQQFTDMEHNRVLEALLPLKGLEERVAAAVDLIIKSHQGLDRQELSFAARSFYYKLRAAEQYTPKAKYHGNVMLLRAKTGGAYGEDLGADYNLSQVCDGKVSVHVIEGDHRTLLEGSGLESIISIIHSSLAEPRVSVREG

[14] = target: Acyl-protein thioesterase 1 (Homo sapiens) (UniProt O75608); test: Inhibition of LYPLA1 binding to FP-biotin in [12C][14N]-lysine, arginine and [13C6][15N2]-lysine, arginine labeled HEK293T cells at 20 uM after 1 hr by isotopic activity-based protein profiling-MudPIT assay; assay type: cell-based; settings: HEK-293T; outline: as §2
Acyl-protein thioesterase 1 (Homo sapiens), sequence (O75608 whole entry): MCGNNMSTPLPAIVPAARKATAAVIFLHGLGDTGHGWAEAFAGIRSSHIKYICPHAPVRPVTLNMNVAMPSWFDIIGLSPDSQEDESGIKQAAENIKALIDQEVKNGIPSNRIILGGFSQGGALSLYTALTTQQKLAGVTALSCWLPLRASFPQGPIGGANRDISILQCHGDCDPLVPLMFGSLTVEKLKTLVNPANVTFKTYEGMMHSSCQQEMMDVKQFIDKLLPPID

[15] = target: Lysosomal phospholipase A and acyltransferase (Homo sapiens) (UniProt Q8NCC3); test: Inhibition of LYPLA3 binding to FP-biotin in [12C][14N]-lysine, arginine and [13C6][15N2]-lysine, arginine labeled HEK293T cells at 20 uM after 1 hr by isotopic activity-based protein profiling-MudPIT assay; assay type: cell-based; settings: HEK-293T; outline: as §2
[16] = target: Lysosomal thioesterase PPT2 (Homo sapiens) (UniProt Q9UMR5); test: Inhibition of PPT2 binding to FP-biotin in [12C][14N]-lysine, arginine and [13C6][15N2]-lysine, arginine labeled HEK293T cells at 20 uM after 1 hr by isotopic activity-based protein profiling-MudPIT assay; assay type: cell-based; settings: HEK-293T; outline: as §2
Lysosomal thioesterase PPT2 (Homo sapiens), sequence (Q9UMR5 whole entry): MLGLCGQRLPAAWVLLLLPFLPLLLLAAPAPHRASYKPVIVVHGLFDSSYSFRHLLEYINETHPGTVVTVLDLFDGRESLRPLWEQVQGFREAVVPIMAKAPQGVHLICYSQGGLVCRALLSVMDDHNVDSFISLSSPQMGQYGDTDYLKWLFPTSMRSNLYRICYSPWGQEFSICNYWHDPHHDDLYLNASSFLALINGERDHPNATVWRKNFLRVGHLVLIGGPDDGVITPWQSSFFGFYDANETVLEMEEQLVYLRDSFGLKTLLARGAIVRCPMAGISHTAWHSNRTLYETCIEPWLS

[17] = target: T1, Protein phosphatase methylesterase 1 (Homo sapiens); settings: HEK-293T, 20 uM

In the case of `N#C/C(=C\c1cccn1S(=O)(=O)c1cccc([N+](=O)[O-])c1)S(=O)(=O)c1ccc(F)cc1`, the inhibition [1] is reported as “Active”, the inhibition [2] is reported as 80% and the inhibition [3] is reported as “inactive”. For the same molecule, the inhibition [4] was “inactive”, the inhibition [5] was “inactive” and the inhibition [6] was “inactive”. For the same molecule, the inhibition [7] was “inactive”, the inhibition [8] was “inactive” and the inhibition [9] was “inactive”. The inhibition [10] was “inactive”, the inhibition [11] was “inactive” and the inhibition [12] was “inactive”. The inhibition [13] was “inactive”, the inhibition [14] was “inactive” and the inhibition [15] was “inactive”. For the same molecule, the inhibition [16] was “inactive” and the inhibition [17] was “Active”.
